# In the library only some 2% were active in any assay of this set; here they are far more common.
# Hck-Nef inh: blocks Nef-activated human Hck kinase. P08631. Recombinant Hck-YEEI plus Nef, Z-Lyte FRET kinase assay. inhibition, % at 20 µM. 220,000 tested, 0.68% active. AID 463187;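 active means Hck-Nef kinase inhibition above about 50%, limit read from the data; inactive means inhibition below that limit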;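 further: 0% = DMSO with Hck plus Nef and 100% = Hck alone without Nef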
# Target sequence (P08631 whole entry, looked up): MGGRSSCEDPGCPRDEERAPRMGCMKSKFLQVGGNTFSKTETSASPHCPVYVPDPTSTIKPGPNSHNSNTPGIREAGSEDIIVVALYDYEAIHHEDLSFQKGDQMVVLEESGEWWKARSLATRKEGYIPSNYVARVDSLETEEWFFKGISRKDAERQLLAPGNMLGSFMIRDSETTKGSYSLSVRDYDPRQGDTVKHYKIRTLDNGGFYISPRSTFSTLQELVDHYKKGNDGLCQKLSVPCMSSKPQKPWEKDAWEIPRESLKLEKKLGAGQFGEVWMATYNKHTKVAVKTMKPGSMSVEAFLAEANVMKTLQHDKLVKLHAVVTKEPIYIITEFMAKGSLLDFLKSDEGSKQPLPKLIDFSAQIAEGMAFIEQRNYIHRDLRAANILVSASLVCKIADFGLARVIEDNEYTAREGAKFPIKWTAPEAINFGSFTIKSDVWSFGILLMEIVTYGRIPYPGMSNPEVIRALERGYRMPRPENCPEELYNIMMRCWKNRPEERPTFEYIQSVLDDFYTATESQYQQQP
# Diaph act CS: counter-screen for diaphorase-based assays: diaphorase activators and chemical reducers. AID 1229. activation factor at 20 µM. 190,000 tested, 0.005% active. Diaphorase/resazurin coupled assay, resorufin fluorescence, 16 min; active compounds read high; 1 = vehicle wells, 0 = NADH-free wells;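 active means diaphorase activity raised at least twofold by the compound at 20 µM; inactive means activation factor below 2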
#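 Material: bacterial diaphorase enzyme (C. kluyveri); amount: enzyme 0.07 U/mL final; reagent: NADH substrate 0.114 mM plus resazurin dye 0.1 mM, final; doses: single compound dose of 20 µM, 1% DMSO final; timing: 16 min enzyme reaction, ambient temperature; measured by: fluorescence of resorufin, 544 nm excitation, 590 nm emission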
# 14-3-3 Bad inh: disrupts binding of bovine 14-3-3 zeta to phospho-Bad peptide. P63103. TR-FRET 14-3-3zeta/Dy647-pBad peptide displacement, 1 h. AID 781. inhibition, % at 21.7 µM. 220,000 tested, 0.71% active;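 active means inhibition above about 70%, limit read from the data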;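 further: 0% = full 14-3-3 plus peptide FRET controls and 100% = background without 14-3-3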
# NCF1 inh: inhibitors of human p47phox binding; P14598; p47phox/p22phox peptide binding, fluorescence polarization, 2 h; inhibition, % at 24.7 µM; 220,000 tested, 0.53% active; AID 1274;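 further: 0% = p47phox with labelled peptide and 100% = labelled peptide alone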
# eIF4E-4G inh: inhibitors of eIF4E and eIF4G interaction in translation initiation | 220,000 tested, 0.37% active | AID 782 | inhibition, % at 21.7 µM | TR-FRET eIF4E-eIF4GI(517-606) binding, 2 h;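 further: 0% = full FRET control wells and 100% = background wells lacking eIF4GI fragment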
# * = called active by the depositor; . = no result given; + = active, no number; [ ] = dose if it differs, or a comment.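 How the source made its calls, unless noted: active means inhibition above about 30% (limit read from the data); inactive means the rest.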
SMILES,Hck-Nef inh,Diaph act CS,14-3-3 Bad inh,NCF1 inh,eIF4E-4G inh
CCCCCCC(=O)Nc1ccc(C(=O)N2CCCC2)cc1,-2.2,0.9,5.2,-8.8,3.3
Cc1ccc(S(=O)(=O)/N=C(/NC(=S)Nc2ccccc2)c2ccccc2)cc1,-18.9,0.9,33.0,-25.2,-2.7
COCCCn1c(=N)c(C(=O)NC2CCCCC2)cc2c(=O)n3ccccc3nc21,+,1,-10.8,-1.5,-1.9
CCNc1cc(N2CCCC2)ccc1[N+](=O)[O-],6.6,0.8,-3.7,-2.8,1.4
O=C(CCn1cnnn1)Nc1ccccc1,8.6,1,-5.1,-7.5,3.3
O=C(CCl)NC1(C(F)(F)F)C(=O)Nc2c1c(=O)[nH]c(=O)n2-c1ccccc1 (configuration not stated),4.7,.,-3.4,-0.6,-0.2
CCC1NC(=S)NC(C)=C1C(=O)c1ccccc1 (configuration not stated),28.1,1,-9.8,2.1,-1.8
CCCCc1ccc(NC(=S)N2CCCC(C)C2)cc1 (configuration not stated),1.6,0.8,-10.3,-17.7,-2.0
CCOC(=O)c1sc(/S(C)=N\S(=O)(=O)c2cccc(Cl)c2)c2c1CCC=C2 (configuration not stated),19.4,.,15.7,-11.2,4.6
COCCCNC(=O)c1cc2c(=O)n3cc(C)ccc3nc2nc1NCC1CCCO1 (configuration not stated),193.3*,1,0.2,-5.7,0.0
O=C(Nc1ccc(Nc2ccncc2)cc1)c1ccc(Nc2ccnc3ccc([N+](=O)[O-])cc23)cc1[N+](=O)[O-],-157.8,.,76.5*,71.4*,-51.8
Cc1c(/C(O)=C2/C(=O)C(=O)N(CCN(C)C)C2c2ccc(C(C)C)cc2)cnn1-c1ccccc1 (configuration not stated),29.1,.,87.9*,-1.3,0.0
Cc1noc(C)c1COC(=O)Cc1ccc(Cl)c(Cl)c1,1.8,0.9,-5.0,+,-2.8
CCCc1ccc(NS(=O)(=O)c2c(C)oc(C)c2C(=O)OC)cc1,22.3,.,0.2,-15.3,-3.7
COc1ccc(C(=O)ON=C2C=C(C)C(=O)C(C)=C2)cc1,-85.3,1,-5.0,-9.2,-2.1
CCN1/C(=C/C=C/c2oc3ccc4ccccc4c3[n+]2CC)Oc2ccc3ccccc3c21,-15.3,1.2,91.0*,-238.4,-112.4
CCOc1ccccc1N1CCN(Cc2ccco2)CC1,1.0,0.9,8.3,0.8,7.3
C[N+](C)(C)c1ccc(/C=N/Nc2nc(Cl)c(C#N)c(Cl)c2Cl)cc1,1.9,0.9,40.2,16.0,30.1*[fluorescence artefact?]
N#Cc1c(NC(=O)c2cccc(S(=O)(=O)Nc3ccc(C(=O)O)cc3)c2)sc2c1CCCC2,2.4,.,5.6,-35.5,6.9
OC(COc1ccc(CNCc2cccnc2)cc1)CN1CCc2ccccc2C1 (configuration not stated),21.0,1.2,-6.9,-9.5,0.8
COc1ccc2nc(C)cc(SCC(=O)N/N=C/c3c(OC)ccc4ccccc34)c2c1,49.7,1,95.8*[fluorescence artefact?],42.2*,19.0
COc1ccc(-c2ccc(/C=C3/C(=N)N4C=CSC4=NC3=O)o2)c([N+](=O)[O-])c1,29.7,0.8,72.7*[fluorescence artefact?],2.1,10.0
N#CC1(c2ccccc2)CCC(=O)N1Cc1ccccc1 (configuration not stated),13.2,.,2.2,-13.6,4.9
CCOc1ccccc1N1CCN(Cc2ccc(Br)s2)CC1,0.9,0.8,75.8*,12.7,2.2
COC(=O)Cn1c(=O)cnc2ccccc21,-3.8,0.9,9.2,-5.1,6.3
SMILES,Hck-Nef inh,Diaph act CS,14-3-3 Bad inh,NCF1 inh,eIF4E-4G inh
O=C(NC(NC(=S)Nc1ccccc1Cl)C(Cl)(Cl)Cl)c1cccc(Cl)c1 (configuration not stated),4.5,0.8,2.4,-14.0,3.2
O=C(C1CCN(S(=O)(=O)c2cccnc2)CC1)N1CCN(c2cccc(Cl)c2)CC1,-0.1,0.8,2.2,-4.0,86.3*
O=C(N/N=C/c1ccccc1[N+](=O)[O-])c1cnccn1,-16.4,.,-4.5,-2.1,-3.1
O=C(/N=C1\NC(=O)C(F)(C(F)(F)F)S1)NC1CCCCC1 (configuration not stated),.,0.8,42.4,-8.8,43.9*
O=S(=O)(Nc1ccc2cn[nH]c2c1)c1ccc(Cl)s1,-10.2,1,85.0*,-7.2,0.2
CCOC(=O)/C(C#N)=C\N(C)C,-0.7,0.9,9.7,39.5*,-0.5
O=C(NCCc1c[nH]c2ccccc12)/C(=C\c1cccnc1)NC(=O)c1ccccc1F,2.8,.,-4.4,-3.0,-1.8
COc1ccc(C(=O)Nc2ccncc2)cc1OC,-1.3,0.9,0.5,6.7,-0.9
NC(=O)N/N=C/c1coc2ccc(O)cc2c1=O,31.4,.,0.0,-3.6,0.5
CN(Cc1ccccc1)C(=O)C1CCN(Cc2ccc(F)cc2)CC1,-14.9,0.8,23.1,-4.8,3.4
CC1CCc2c(sc3nc(CSc4nnnn4C)[nH]c(=O)c23)C1 (configuration not stated),14.7,.,3.6,-9.1,4.0
CCOC(=O)C1CCCCN1Cc1cc(OC)ccc1OC (configuration not stated),-17.1,1,90.7*,-18.0,-5.4
Cn1c(OCc2ccc3c(c2)OCO3)nc2c1c(=O)n(Cc1ccc(Cl)c(Cl)c1)c(=O)n2C,-1.5,0.9,-2.3,54.8*,-2.5
COc1ccc(OCC(=O)N/N=C/c2ccsc2)cc1,0.2,0.8,13.2,73.8*,-2.9
CCOc1ccc(N2CC(C(=O)Nc3cccc(S(=O)(=O)NC4=NCCC4)c3)CC2=O)cc1 (configuration not stated),13.9,.,-5.2,-9.5,97.2*
CCn1c2ccccc2c2cc(NC(=O)c3ccco3)ccc21,-5.8,0.8,91.0*,-21.5,2.0
Cc1ccc(CNC(=O)c2ccc(N3CCc4ccccc43)c([N+](=O)[O-])c2)cc1,0.1,1,19.1,-7.5,54.9*
Cc1cc(C)nc(N/N=C/C2=C(O)CC(c3ccc(F)cc3)CC2=O)n1 (configuration not stated),13.6,.,-11.2,0.3,2.9
CCC(CC)N1CCN(CC2CC=CCC2)CC1 (configuration not stated),14.2,0.8,48.1,-9.0,2.8
N#Cc1ccc[n+](CC(=O)c2ccc(NC(=O)c3ccccc3)cc2)c1,12.4,.,5.7,-30.7,0.6
COCCn1c(SCC(=O)Nc2sc(C)c(C)c2C#N)nnc1-c1ccc(OC)cc1,2.0,0.7,-10.0,-2.6,0.0
CCN(CC)c1ccc(/C=N/NC(=O)c2ccc3nc[nH]c3c2)cc1,11.2,.,2.6,-2.2,86.9*
CCCCOC(=O)c1ccc(NC(=O)c2c(OC)cccc2OC)cc1,23.4,0.8,0.9,37.5*,1.7

# Source: PubChem BioAssay
